Compound activity: PubChem, several laboratories
KCNQ1 block – inhibitors of human KCNQ1 channel, primary screen, cell-based, thallium flux, high-throughput. Potassium voltage-gated channel subfamily KQT member 1 (Homo sapiens), P51787. CHO-K1 KCNQ1, FluxOR thallium flux fluorescence; active compounds read high. B-score at 10 µM. actives 1.3% (n = 310,000);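 active means compounds whose thallium flux B-score, printed positive for inhibition, exceeds three library SD while starting fluorescence stays within three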;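 further: channel opened by potassium depolarization with thallium stimulus after 20 min compound exposure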
KCNQ1 act – potentiators or activators of KCNQ1 channel, primary screen, cell-based, thallium flux, high-throughput. CHO-K1 KCNQ1, thallium flux FluxOR fluorescence; active compounds read high. B-score at 10 µM. Potassium voltage-gated channel subfamily KQT member 1 (Homo sapiens), P51787. actives 0.35% (n = 310,000);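 active means fluorescence ratio B-score, a plate-corrected score, at least three library SD, with initial intensity B-score within 5 SD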
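Assay system: CHO-K1 cells stably expressing KCNQ1; Medium: assay buffer with matched DMSO; Also added: K+/Tl+ depolarizing stimulus; Dosing: single dose; Timing: dye 90 min, compound 20 min, room temperature; Measured by: kinetic FluxOR thallium fluorescence, 10-s 1-Hz baseline, 110-s post-stimulus read; Read-out: peak-minus-minimum fluorescence over initial fluorescence, negative-control normalized, B-scored.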
Cl transport mod – KCC2 cotransporter modulators, thallium flux, primary screen, cell-based, HEK293 KCC2, FluoZin-2 fluorescence, MLSMR; Solute carrier family 12 member 5 (Homo sapiens), Q9H2X9; KCC2 cells, thallium flux FluoZin-2 fluorescence; B-score of Tl+ flux slope (higher = more flux/activation; lower = inhibition) at 10 µM; actives 2.2% (n = 190,000); AID 1456, 2008;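 active means thallium flux slope and its plate-corrected score both differing from the plate sample mean at a set confidence after two filtering rounds, in either direction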;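 further: slope of fluorescence scaled to starting intensity during 10 to 20 s after thallium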
KCNK9 inh – KCNK9 potassium channel inhibitors, primary screen, HEK293 cells, thallium flux; FluxOR thallium flux fluorescence; active compounds read low; B-score at 10 µM; actives 1.2% (n = 310,000); AID 488922, 2010;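 active means ratio B-score over 3 SD below the library mean, with starting fluorescence within 5 SD of its mean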;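 further: negative B-score means less thallium flux so channel inhibition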
KCNK3 block – human KCNK3 channel inhibitors, primary screen, CHO cells, FluxOR thallium flux, B-score; Potassium channel subfamily K member 3 (Homo sapiens), O14649; FluxOR fluorescence; active compounds read low; B-score at 10 µM; actives 0.84% (n = 340,000); AID 602410, 2012;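 active means B-score under library mean minus 4 SD, starting fluorescence ratio at most library mean plus 5 SD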;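 further: more negative B-score means stronger inhibition of thallium flux through KCNK3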
hERG rescue – hERG rescue from dofetilide block, primary screen, cell-based, CHO-hERG, FluxOR thallium flux, dofetilide IC70; Voltage-gated inwardly rectifying potassium channel KCNH2 (Homo sapiens), Q12809; dofetilide IC70 present; activation (rescue from dofetilide block), less the hit threshold, % at 10 µM; actives 0.51% (n = 310,000);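 active means activation above the mean of controls blocked by dofetilide plus 5 SD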;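 further: thallium influx through hERG after potassium depolarization seen as dye fluorescence rise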
KCNK3 confirm – retest of human KCNK3 channel inhibitors, confirmation, CHO cells, FluxOR thallium flux, triplicate; shares compounds with KCNK3 block; actives 99% (n = 2,400); FluxOR fluorescence; 0% buffer, 100% carvedilol maximal block; AID 651638, 2012; ratio percent of control, % at 10 µM;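 active means ratio percent of control, averaged over triplicates, above buffer control mean plus 5 SD, cut at about 64% in these data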;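 further: ratio is the fluorescence rise from min to max over baseline after thallium stimulus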
KCNK3 uninduced – thallium flux inhibition in non-induced cells, primary screen, counter-screen for KCNK3 inhibitor project, cell-based, non-induced KCNK3 line, FluxOR thallium, triplicate; shares compounds with KCNK3 block; non-induced KCNK3 parental cells; active compounds read low; thallium flux ratio (lower = more inhibition) at 10 µM; actives 40% (n = 2,400); AID 651747, 2012;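 active means thallium flux ratio, averaged over three wells, more than 5 SD below the buffer control mean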;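 further: host cells are CHO cells without KCNK3 induction; ratio is peak minus trough fluorescence over baseline then normalized to buffer controls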
An asterisk follows results filed as active; i = inactive; x = no result shown. This is a sample that favours compounds with a hit; in the whole collection about 4.1% have one here.

SMILES	KCNQ1 block	KCNQ1 act	Cl transport mod	KCNK9 inh	KCNK3 block	hERG rescue	KCNK3 confirm	KCNK3 uninduced
Cc1ccc2oc(-c3cccc(NC(=O)c4ccc(Br)o4)c3)nc2c1	i	i	-0.43	i	-11*	-8	105*	i
COc1ccc(OC)c(Nc2nc(-c3cccs3)cs2)c1	i	i	2.9	i	-9.1*	1	90*	i
O=C(O)CN1C(=O)/C(=C\c2cccc(OC(=O)c3ccco3)c2)SC1=S	i	i	x	i	i	-8	x	x
O=C(NNc1nc2c(F)cccc2s1)c1cc(=O)c2ccccc2o1	i	i	-1.3	i	i	4	x	x
CCCN=C1CC(C)(C)CC(=O)/C1=C(/O)CCC	i	i	-0.3	i	-9*	-3	99*	i
Clc1ccc(-c2cnnc(-c3ccccn3)n2)cc1	x	x	x	x	i	x	x	x
CC1CC(C)(C)N(C(=O)CSc2ccc(-c3ccc(F)cc3)nn2)c2ccccc21 (stereo not drawn)	7*	i	-2.7	i	-12*	-10	112*	0.15*
Cc1ccc(S(=O)(=O)N2CCC(C(=O)OCC(=O)NC3(C#N)CCCCC3)CC2)cc1C	i	i	x	i	i	-9	x	x
C[C@H](CO)N1C[C@H](C)[C@@H](CN(C)CC2CCCCC2)Oc2c(NC(=O)C3CC3)cccc2C1=O	x	x	x	x	-12*	x	104*	i
C=CCN=Cc1c(C)[nH]n(-c2ccccc2)c1=O	i	i	0.095	i	i	-4	x	x
CN(C)S(=O)(=O)c1cccc(NC(=O)COc2ccccc2C(=O)NCc2ccccc2)c1	x	x	x	x	-12*	x	119*	0.16*
COc1ccc(C)cc1NC(=O)c1sc2ncnc(N3CCN(c4ccccn4)CC3)c2c1C	i	i	x	i	-11*	-3	116*	i
CC(NS(=O)(=O)c1ccc2c(c1)oc(=O)n2C)c1ccccc1 (stereo not drawn)	i	i	x	i	i	-14	x	x
CCN(C(=O)COC(=O)CNC(=O)c1cccs1)c1c(N)n(Cc2ccccc2)c(=O)[nH]c1=O	x	x	x	x	i	x	x	x
O=C(NC1CCCC1)C(c1ccccc1)N(Cc1cccnc1)C(=O)Cc1cccs1 (stereo not drawn)	i	i	-0.054	i	i	-7	x	x
Cc1ccc(C)c(N2CCN(S(=O)(=O)c3ccc4c(c3)NC(=O)CS4)CC2)c1	i	i	x	i	-9.4*	-1	85*	i
C(=NN=C(NN=Cc1cccs1)NN=Cc1cccs1)c1cccs1	x	x	x	x	-15*	x	123*	i
Cc1cc(C)c2nc(-c3cccc(Cl)c3)c(C)c(C(=O)N3CCOCC3)c2c1	i	i	x	-7.4*	-9.5*	-13	122*	0.15*
COc1ccccc1NC(=S)NC(=O)Cc1ccccc1	i	i	x	i	i	-3	x	x
CCN(CC(=O)NCc1cccs1)C(=O)c1cccc(S(=O)(=O)N(CC)c2ccccc2)c1	x	x	x	x	i	x	x	x
c1ccc2c(-c3c[nH]c4ccccc34)c3ccccc3nc2c1	i	i	-0.075	i	-10*	1	123*	i
